ChEMBL document CHEMBL3124861, “Application of ProTide technology to gemcitabine: a successful approach to overcome the key cancer resistance mechanisms leads to a new agent (NUC-1031) in clinical development” (J Med Chem, 2014)
Active and inactive are the calls of the source. The calls are words filed in the database; no cut-off is given here.

Assays:
L1210 = experiment: Cytostatic activity against mouse L1210 cells after 48 hrs by coulter counter analysis; format: functional, cell-based; settings: L1210, 48 h
How it was run: (§1)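 Tumor cell proliferation assay with murine leukemia and human T-lymphoblast cells. IC50 is the concentration that inhibits proliferation by 50%. Values are means of at least two independent experiments.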

CCRF-CEM = experiment: Cytostatic activity against human CEM cells after 72 hrs by coulter counter analysis; format: functional, cell-based; how it was run: as §1
[1] = Prodrug activation assessed as carboxypeptidase Y (unknown origin)-mediated formation of (S)-2-((((2R,3R,5R)-5-(4-amino-2-oxopyrimidin-1(2H)-yl)-4,4-difluoro-3-hydroxytetrahydrofuran-2-yl)methoxy)oxidophosphorylamino)propanoate at 3 mg measured after 10 mins by [31P]-NMR spectroscopic analysis
How it was run: (§2)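 The prodrug was dissolved in acetone-d6 with Trizma buffer (pH 7.6). A blank spectrum was recorded at 25 °C, then carboxypeptidase Y was added. Conversion was followed by 31P NMR spectra recorded over time, with peaks assigned by chemical shift.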

BXPC-3 [2] = experiment: Antitumor activity against human BxPC3 cells xenografted in Balb/c nude mouse assessed as tumor growth inhibition at 0.19 mmol/kg, ip administered every week for 3 weeks; format: functional, organism-based
Cytidine deaminase [3] = molecular target: T1, Cytidine deaminase (Homo sapiens, UniProt P32320); experiment: Drug degradation assessed as recombinant human cytidine deaminase-mediated dFdU formation at 100 uM measured at 30 mins by UV absorption spectroscopic analysis; format: ADME; settings: 0.5 h
How it was run: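 The nucleoside or prodrug was incubated with cytidine deaminase for 30 min. Deamination was followed by UV absorbance spectra recorded between 220 and 350 nm.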

MIA PaCa-2 [4] = experiment: Cytostatic activity against human MIAPaCa2 cells after 72 hrs by MTS assay; format: functional, cell-based; settings: MIA PaCa-2, 72 h
How it was run: (§3)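 Pancreatic carcinoma cell proliferation assay. IC50 is the concentration that inhibits tumor cell proliferation by 50%. Values are means of at least two independent experiments.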

[5] = Cytotoxicity against human PANC1 cells assessed as cell viability by MTT assay in absence of hENT1 inhibitor dipyridamole; format: functional, cell-based; settings: PANC-1
How it was run: (§4)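 PANC1 pancreatic cancer cells were grown with the test agent, with or without dipyridamole to block hENT1 nucleoside transport. Viable cells were counted by colorimetric MTT assay, and EC50 was taken as the concentration blocking proliferation by 50%.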

[6] = Prodrug activation in human MIAPaCa2 cells assessed as formation of dFdCTP after 24 hrs in presence of hENT1 inhibitor NBTI; format: cell-based; settings: mia paca-2, 24 h
How it was run: (§5)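 Pancreatic cells were exposed to the agent for 24 h, with or without a dCK inhibitor or the hENT1 inhibitor NBTI. Intracellular dFdCTP was measured by UPLC-MS/MS on a C18 column. Elution used a 10 mM ammonium acetate/acetonitrile gradient at 700 μL/min. Detection was by triple-quadrupole heated electrospray, transition m/z 502.0→159.0 at 37 V collision energy.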

MIA PaCa-2 [7] = experiment: Antitumor activity against human MIAPaCa2 cells xenografted in Balb/c nude mouse assessed as tumor growth inhibition at 0.076 mmol/kg, ip measured on day 7; format: functional, organism-based
[8] = Cytotoxicity against human PANC1 cells assessed as cell viability by MTT assay in presence of hENT1 inhibitor dipyridamole; format: functional, cell-based; settings: PANC-1; how it was run: as §4
[9] = Prodrug activation in human MIAPaCa2 cells assessed as formation of dFdCTP after 24 hrs in presence of dCK inhibitor 2T2D; format: cell-based; settings: mia paca-2, 24 h; how it was run: as §5
[10] = Cytotoxicity against human RT112 cells assessed as cell viability by MTT assay in presence of dCK substrate deoxycytidine; format: functional, cell-based; settings: RT-112
How it was run: (§6)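 RT112 cancer cells were grown with the test agent, with or without 2′-deoxycytidine as a competing dCK substrate to mimic dCK down-regulation. Viable cells were counted by colorimetric MTT assay, and EC50 was taken as the concentration blocking proliferation by 50%.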

[11] = Cytotoxicity against human RT112 cells assessed as cell viability by MTT assay in absence of dCK substrate deoxycytidine; format: functional, cell-based; settings: RT-112; how it was run: as §6
Mus musculus [12] = experiment: Toxicity in Balb/c nude mouse xenografted with human MIAPaCa2 cells assessed as change in body weight at 0.19 to 0.076 mmol/kg, ip administered 2 times per week for 2 weeks measured every week during compound treatment relative to vehicle-treated control; format: organism-based, MIA PaCa-2; settings: in vivo, 336 h
[13] = Prodrug activation assessed as carboxypeptidase Y (unknown origin)-mediated formation of (2S)-2-((((2R,3R,5R)-5-(4-amino-2-oxopyrimidin-1(2H)-yl)-4,4-difluoro-3-hydroxytetrahydrofuran-2-yl)methoxy)(phenoxy)phosphorylamino)propanoate at 3 mg measured within 10 mins by [31P]-NMR spectroscopic analysis; how it was run: as §2
[14] = Prodrug activation in human BxPC3 cells assessed as formation of dFdCTP after 24 hrs in presence of hENT1 inhibitor NBTI; format: cell-based; settings: bxpc-3, 24 h; how it was run: as §5
BXPC-3 [15] = experiment: Cytostatic activity against human BxPC3 cells after 72 hrs by MTS assay; format: functional, cell-based; settings: BXPC-3, 72 h; how it was run: as §3
Serum [16] = experiment: Prodrug activation in human serum assessed as formation of (S)-2-((((2R,3R,5R)-5-(4-amino-2-oxopyrimidin-1(2H)-yl)-4,4-difluoro-3-hydroxytetrahydrofuran-2-yl)methoxy)oxidophosphorylamino)propanoate at 5 mg measured after 5.5 hrs by [31P]-NMR spectroscopic analysis; format: cell-free
How it was run: (§7)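 The prodrug was incubated in human or rat serum and followed over time by 31P NMR. Metabolites were assigned by chemical shift. Human serum spectra were resolved by Lorentz-Gauss deconvolution.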

[17] = Prodrug activation in human BxPC3 cells assessed as formation of dFdCTP after 24 hrs in presence of dCK inhibitor 2T2D; format: cell-based; settings: bxpc-3, 24 h; how it was run: as §5
Serum [18] = experiment: Prodrug activation in rat serum assessed as formation of (S)-2-((((2R,3R,5R)-5-(4-amino-2-oxopyrimidin-1(2H)-yl)-4,4-difluoro-3-hydroxytetrahydrofuran-2-yl)methoxy)oxidophosphorylamino)propanoate at 5 mg measured after 6.5 mins by [31P]-NMR spectroscopic analysis; format: cell-free; how it was run: as §7
Mus musculus [19] = experiment: Toxicity in Balb/c nude mouse xenografted with human BxPC3 cells assessed as change in body weight at 0.19 to 0.076 mmol/kg, ip administered 2 times per week for 2 weeks measured every week during compound treatment; format: organism-based, BXPC-3; settings: in vivo, 336 h
[20] = Prodrug activation assessed as carboxypeptidase Y (unknown origin)-mediated formation of (S)-2-((((2R,3R,5R)-5-(4-amino-2-oxopyrimidin-1(2H)-yl)-4,4-difluoro-3-hydroxytetrahydrofuran-2-yl)methoxy)oxidophosphorylamino)propanoate at 3 mg measured within 12 hrs by [31P]-NMR spectroscopic analysis; how it was run: as §2
MIA PaCa-2 [21] = experiment: Antitumor activity against human MIAPaCa2 cells xenografted in Balb/c nude mouse assessed as tumor growth inhibition at 0.19 mmol/kg, ip administered every week for 3 weeks; format: functional, organism-based
RT-112 = experiment: Ratio of EC50 for human RT112 cells in presence of dCK substrate deoxycytidine to EC50 for human RT112 cells in absence of dCK substrate deoxycytidine; format: functional
How it was run: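 RT112 cells exposed to compound with or without the dCK substrate 2′-deoxycytidine, which competes for dCK activity. Viable cells counted by colorimetric MTT assay. EC50 is the concentration blocking cell proliferation, compared between the two conditions.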

Cytidine deaminase [22] = molecular target: T1, Cytidine deaminase; experiment: Drug degradation assessed as recombinant human cytidine deaminase-mediated dFdU formation at 100 uM measured within 2 mins by UV absorption spectroscopic analysis; format: ADME
How it was run: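 Compound or gemcitabine incubated with cytidine deaminase. UV absorption scanned at 220–350 nm over 30 min. Deamination to dFdU is read as an absorbance shift from 267 to 257 nm.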

MIA PaCa-2 [23] = experiment: Ratio of gemcitabine IC50 to compound IC50 for human MIAPaCa2 cells after 72 hrs by MTS assay; format: functional
BXPC-3 [24] = experiment: Ratio of gemcitabine IC50 to compound IC50 for human BxPC3 cells after 72 hrs by MTS assay; format: functional
[25] = Half life in human hepatocytes at 1 uM; format: ADME, cell-based, Hepatocyte
How it was run: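 Compounds incubated with human hepatocytes. Half-life determined.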

[26] = Metabolic stability in human liver microsomes assessed as compound remaining at 0.5 uM after 1 hr by HPLC-Ms/Ms analysis; format: ADME; settings: read-out: Stability
How it was run: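 Compounds incubated with human liver microsomes for 1 h. Percentage of parent remaining measured.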

T1 sequence (P32320 whole entry): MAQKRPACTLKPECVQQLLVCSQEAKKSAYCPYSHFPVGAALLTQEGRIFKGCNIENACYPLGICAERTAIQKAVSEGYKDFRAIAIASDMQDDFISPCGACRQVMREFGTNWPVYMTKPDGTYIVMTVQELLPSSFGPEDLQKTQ

CCCCCCOC(=O)[C@H](C)NP(=O)(OC[C@H]1O[C@@H](n2ccc(N)nc2=O)C(F)(F)[C@@H]1O)Oc1ccccc1 (stereo not given in full)
IC50 (L1210): 0.016 µM
IC50 (CCRF-CEM): 0.081 µM

C[C@H](NP(=O)(OC[C@H]1O[C@@H](n2ccc(N)nc2=O)C(F)(F)[C@@H]1O)Oc1ccccc1)C(=O)OCc1ccccc1 (stereo not given in full) [FOSGEMCITABINE PALABENAMIDE]
IC50 (L1210): 0.035 µM
Drug metabolism [1]: Active
TGI (BXPC-3 [2]): Active
Stability (Cytidine deaminase [3]): Stable
IC50 (MIA PaCa-2 [4]): 0.44 µM
EC50 [5]: 190 µM
Drug metabolism [6]: Active
TGI (MIA PaCa-2 [7]): Active
EC50 [8]: 162 µM
Drug metabolism [9]: Active
EC50 [10]: 0.0007 µM
EC50 [11]: 0.0002 µM
Activity (Mus musculus [12]): < 4%
Drug metabolism [13]: Active
Drug metabolism [14]: Active
IC50 (BXPC-3 [15]): 0.15 µM
Drug metabolism (Serum [16]): Active
Drug metabolism [17]: Active
IC50 (CCRF-CEM): 0.1 µM
Drug metabolism (Serum [18]): Active
Activity (Mus musculus [19]): Non-toxic
Drug metabolism [20]: Active
TGI (MIA PaCa-2 [21]): Active

C[C@H](NP(=O)(OC[C@H]1O[C@@H](n2ccc(N)nc2=O)C(F)(F)[C@@H]1O)Oc1ccccc1)C(=O)OCC(C)(C)C (stereo not given in full)
IC50 (L1210): 0.39 µM
IC50 (MIA PaCa-2 [4]): 1.41 µM
IC50 (BXPC-3 [15]): 0.36 µM
IC50 (CCRF-CEM): 0.44 µM

CCCCCOC(=O)C(C)(C)NP(=O)(OC[C@H]1O[C@@H](n2ccc(N)nc2=O)C(F)(F)[C@@H]1O)Oc1cccc2ccccc12 (stereo not given in full)
IC50 (L1210): 0.16 µM
IC50 (CCRF-CEM): 0.13 µM

C[C@H](NP(=O)(OC[C@H]1O[C@@H](n2ccc(N)nc2=O)C(F)(F)[C@@H]1O)Oc1ccccc1)C(=O)OC1CCCCC1 (stereo not given in full)
IC50 (L1210): 0.6 µM
IC50 (CCRF-CEM): 0.42 µM

CCCCCOC(=O)[C@H](C)NP(=O)(OC[C@H]1O[C@@H](n2ccc(N)nc2=O)C(F)(F)[C@@H]1O)Oc1ccccc1 (stereo not given in full)
IC50 (L1210): 0.024 µM
IC50 (CCRF-CEM): 0.08 µM

Nc1ccn([C@@H]2O[C@H](CO)[C@@H](O)C2(F)F)c(=O)n1 [GEMCITABINE]
TGI (BXPC-3 [2]): inactive
IC50 (MIA PaCa-2 [4]): 1.04 µM
EC50 [5]: 611 µM
Drug metabolism [6]: Not Active
TGI (MIA PaCa-2 [7]): Active
Ratio EC50 (RT-112): 75
EC50 [8]: > 2000 µM
Drug metabolism [9]: Not Active
EC50 [10]: 0.105 µM
EC50 [11]: 0.0014 µM
Stability (Cytidine deaminase [22]): Unstable
Drug metabolism [14]: Not Active
IC50 (BXPC-3 [15]): 0.67 µM
Drug metabolism [17]: Not Active
IC50 (CCRF-CEM): 0.086 µM
Activity (Mus musculus [19]): Non-toxic
TGI (MIA PaCa-2 [21]): Active

C[C@H](NP(=O)(OC[C@H]1O[C@@H](n2ccc(N)nc2=O)C(F)(F)[C@@H]1O)Oc1cccc2ccccc12)C(=O)OC1CCCC1 (stereo not given in full)
IC50 (L1210): 0.18 µM
IC50 (MIA PaCa-2 [4]): 0.46 µM
Ratio IC50 (MIA PaCa-2 [23]): 2
IC50 (BXPC-3 [15]): 0.15 µM
IC50 (CCRF-CEM): 0.11 µM

C[C@H](NP(=O)(OC[C@H]1O[C@@H](n2ccc(N)nc2=O)C(F)(F)[C@@H]1O)Oc1cccc2ccccc12)C(=O)OCc1ccccc1 (stereo not given in full)
IC50 (L1210): 0.035 µM
IC50 (MIA PaCa-2 [4]): 0.57 µM
Ratio IC50 (BXPC-3 [24]): 2
Ratio IC50 (MIA PaCa-2 [23]): 2
half-life at 1 µM [25]: 1.32 h
IC50 (BXPC-3 [15]): 0.24 µM
IC50 (CCRF-CEM): 0.1 µM
remaining at 1 h, 0.5 µM [26]: 1%

CC(C)OC(=O)[C@H](C)NP(=O)(OC[C@H]1O[C@@H](n2ccc(N)nc2=O)C(F)(F)[C@@H]1O)Oc1ccccc1 (stereo not given in full)
IC50 (L1210): > 5 µM
IC50 (MIA PaCa-2 [4]): > 5 µM
IC50 (BXPC-3 [15]): > 5 µM
IC50 (CCRF-CEM): > 5 µM

CCCCCOC(=O)[C@H](C)NP(=O)(OC[C@H]1O[C@@H](n2ccc(N)nc2=O)C(F)(F)[C@@H]1O)Oc1cccc2ccccc12 (stereo not given in full)
IC50 (L1210): 0.03 µM
IC50 (CCRF-CEM): 0.073 µM

CCCCCCOC(=O)[C@H](C)NP(=O)(OC[C@H]1O[C@@H](n2ccc(N)nc2=O)C(F)(F)[C@@H]1O)Oc1cccc2ccccc12 (stereo not given in full)
IC50 (L1210): 0.022 µM
IC50 (CCRF-CEM): 0.075 µM

C[C@H](NP(=O)(OC[C@H]1O[C@@H](n2ccc(N)nc2=O)C(F)(F)[C@@H]1O)Oc1cccc2ccccc12)C(=O)OC1CCCCC1 (stereo not given in full)
IC50 (L1210): 0.32 µM
IC50 (CCRF-CEM): 0.14 µM
